# Published values of several laboratories.
# Lines come from different studies, so protocols differ.
# MAL12: Alpha-glucosidase MAL12 (MAL12, Saccharomyces cerevisiae S288c, UniProt P53341)
SMILES,target,observed,mode,method,setting,IC50 [µM]
C[C@@H]1O[C@@H](O[C@H]2[C@H](O)[C@@H](O)[C@H](OC[C@H]3O[C@@H](OC(=O)[C@]45CCC(C)(C)C[C@H]4C4=CC[C@@H]6[C@@]7(C)CC[C@H](O[C@@H]8OC[C@H](O)[C@H](O)[C@H]8O[C@@H]8O[C@H](CO)[C@@H](O)[C@H](O)[C@H]8O)C(C)(C)[C@@H]7CC[C@@]6(C)[C@]4(C)CC5)[C@H](O)[C@@H](O)[C@@H]3O)O[C@@H]2CO)[C@H](O)[C@H](O)[C@H]1O,MAL12,enzyme activity,inhibitor,,,0.61
COc1cc(C(c2c(O)c3ccccc3oc2=O)c2c(O)c3ccccc3oc2=O)ccc1OCc1cn(CC(=O)Nc2ccc(C)cc2C)nn1,MAL12,enzyme activity,inhibitor,absorbance,,20.2
Cc1ccc2[nH]c(=O)c(CNC3CCCCC3)cc2c1,"Alpha-1A adrenergic receptor (ADRA1A, Homo sapiens, UniProt P35348, M292L)",calcium signal,antagonist,,,11
CC(C)C[C@H](NC(=O)[C@H](Cc1ccccc1)NC(=O)OCc1ccccc1)C(=O)C=O,"Cathepsin S (CTSS, Homo sapiens, UniProt P25774)",enzyme activity,inhibitor,fluorescence,,0.15
NC(=S)N/N=C/c1cc2ccccc2nc1SCc1cn(CC(=O)Nc2ccc([N+](=O)[O-])cc2)nn1,MAL12,enzyme activity,inhibitor,,,559
COc1cc(C(c2c(O)c3ccccc3oc2=O)c2c(O)c3ccccc3oc2=O)ccc1OCc1cn(CC(=O)Nc2ccc(Br)cc2)nn1,MAL12,enzyme activity,inhibitor,absorbance,,81.7
CC1(CN)CCN(c2cnc3c(Sc4ccncc4Cl)n[nH]c3n2)CC1,"Tyrosine-protein phosphatase non-receptor type 1 (PTPN1, Homo sapiens, UniProt P18031)",enzyme activity,inhibitor,,,> 100
Cc1cccc(C)c1NC(=O)Cn1cc(CSc2nc3ccccc3cc2/C=N/NC(N)=S)nn1,MAL12,enzyme activity,inhibitor,,,150
C[C@@H](OC(C)(C)C)[C@H](NC(=O)OCc1ccccc1)C(=O)N[C@@H](CC1CCCCC1)C(=O)NN(CCC(N)=O)C(=O)C(Cl)Cl,"Replicase polyprotein 1ab, main protease (rep, Severe acute respiratory syndrome coronavirus 2, UniProt P0DTD1)",enzyme activity,inhibitor,,with preincubation,0.068
Cc1cc([N+](=O)[O-])ccc1NC(=O)Cn1cc(CSc2nc3ccccc3cc2/C=N/NC(N)=S)nn1,MAL12,enzyme activity,inhibitor,,,307
Cc1ccc2oc(=O)cc(NCCO)c2c1,"Alpha-1A adrenergic receptor (ADRA1A, Homo sapiens, UniProt P35348, I178V/M292L)",calcium signal,antagonist,,,324
NC(=S)N/N=C/c1cc2ccccc2nc1SCc1cn(CC(=O)Nc2cccc([N+](=O)[O-])c2)nn1,MAL12,enzyme activity,inhibitor,,,217
COc1ccc(NC(=O)Cn2cc(COc3ccc(C(c4c(O)c5ccccc5oc4=O)c4c(O)c5ccccc5oc4=O)cc3OC)nn2)c(OC)c1,MAL12,enzyme activity,inhibitor,absorbance,,52
C[C@@H]1O[C@@H](O[C@H]2[C@H](O[C@H]3CC[C@@]4(C)[C@@H](CC[C@]5(C)[C@@H]4CC=C4[C@@H]6CC(C)(C)CC[C@]6(C(=O)O[C@@H]6O[C@H](CO[C@@H]7O[C@H](CO)[C@@H](O)[C@H](O)[C@H]7O)[C@@H](O)[C@H](O)[C@H]6O)CC[C@]45C)[C@]3(C)CO)OC[C@H](O)[C@@H]2O)[C@H](O)[C@H](O)[C@H]1O,MAL12,enzyme activity,inhibitor,,,1.74
NC(=S)N/N=C/c1cc2ccccc2nc1SCc1cn(CC(=O)Nc2ccc(Br)cc2)nn1,MAL12,enzyme activity,inhibitor,,,434
C=C1CC[C@]2(C(=O)O[C@@H]3O[C@H](CO[C@@H]4O[C@H](CO)[C@@H](O[C@@H]5O[C@@H](C)[C@H](O)[C@@H](O)[C@H]5O)[C@H](O)[C@H]4O)[C@@H](O)[C@H](O)[C@H]3O)CC[C@]3(C)C(=CC[C@@H]4[C@@]5(C)CC[C@H](O[C@@H]6OC[C@H](O)[C@H](O)[C@H]6O[C@@H]6O[C@@H](C)[C@H](O)[C@@H](O)[C@H]6O)C(C)(C)[C@@H]5CC[C@]43C)[C@@H]2C1,MAL12,enzyme activity,inhibitor,,,0.74
Nc1ncnc2c1ncn2[C@@H]1O[C@H](CO)[C@@H](O)[C@H]1O,"Solute carrier family 22 member 6 (SLC22A6, Homo sapiens, UniProt Q4U2R8)",transporter uptake,inhibitor,radiometric,oocytes,> 1000
C[C@@H]1O[C@@H](O[C@H]2[C@H](O[C@H]3CC[C@@]4(C)[C@@H](CC[C@]5(C)[C@@H]4CC=C4[C@@H]6CC(C)(C)CC[C@]6(C(=O)O)CC[C@]45C)[C@]3(C)CO)OC[C@H](O)[C@@H]2O)[C@H](O)[C@H](O)[C@H]1O,MAL12,enzyme activity,inhibitor,,,0.6
Cc1cccc(NC(=O)Cn2cc(CSc3nc4ccccc4cc3/C=N/NC(N)=S)nn2)c1C,MAL12,enzyme activity,inhibitor,,,247
COc1cc(C(c2c(O)c3ccccc3oc2=O)c2c(O)c3ccccc3oc2=O)ccc1OCc1cn(CC(=O)Nc2ccc(C)cc2)nn1,MAL12,enzyme activity,inhibitor,absorbance,,41.1
C[C@@H]1O[C@@H](O[C@H]2[C@H](O[C@H]3CC[C@@]4(C)[C@@H](CC[C@]5(C)[C@@H]4CC=C4[C@@H]6CC(C)(C)CC[C@]6(C(=O)O[C@@H]6O[C@H](CO[C@@H]7O[C@H](CO)[C@@H](O[C@@H]8O[C@@H](C)[C@H](O)[C@@H](O)[C@H]8O)[C@H](O)[C@H]7O)[C@@H](O)[C@H](O)[C@H]6O)CC[C@]45C)[C@]3(C)CO)OC[C@H](O)[C@@H]2O)[C@H](O)[C@H](O)[C@H]1O,MAL12,enzyme activity,inhibitor,,,1.78
